# bCat nuc transl = beta-catenin nuclear translocation modulation; 190,000 compounds, 0.3% hits; AID 1665; nuclear translocation activity, % at 5 µM; HeLa beta-catenin nuclear translocation, immunofluorescence imaging;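 active = nuclear translocation activity above 50% at 5 µM, with a well cell count of 50 or more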;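 also: per-cell ratio of nuclear to cytoplasmic median beta-catenin stain intensity; plate controls were DMSO negative control for no effect and GSK-3 inhibitor IX positive control for full effect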
#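 Test system: human HeLa cells, native beta-catenin. Compound dosing: 5 µM primary single dose, 0.1% DMSO, 0.02–20 µM confirmation series. Incubation: compound exposure 24 h at 37°C. Detection: beta-catenin immunostaining with DAPI counterstain, 20x imaging, 6 fields/well. Read-out basis: Nuclear/cytoplasmic beta-catenin signal ratio, % activation.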
# MT stabilizer = microtubule stabilizers in HeLa cells; HeLa tubulin immunostaining HCS, 24 h; share of cells brighter than vehicle mean+2SD; % tubulin-high responders, % at 10 µM; 200,000 compounds, 0.83% hits; AID 2205;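 active = plate Z-score above 3 for both tubulin-high and condensed-nucleus cell shares, with cell loss under 80%, at 10 µM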;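 also: anti alpha tubulin signal scored within the nucleus-defined area of each cell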
# Ins promoter up = MIN6 insulin promoter up-regulation. MIN6 insulin promoter-GFP reporter, high-content imaging; stronger effect = higher value. z-score at 5 µM. 190,000 compounds, 0.3% hits;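 active = z-score above 3 at 5 µM with at least 500 cells counted in the well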
# HSV augment = HSV replication enhancement | AID 1956 | maximum fold increase | HSV replication augmentation in cells, fold increase | 220,000 compounds, 0.005% hits; in the data active = maximum fold increase above about 1.5; tested in PC3 cells
# Autophagy HCS = modulators of autophagy | MEF GFP-LC3 puncta imaging; test concentration mostly 10 µM | calls only at 10 µM (by protocol) | 190,000 compounds, 0.98% hits;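 active = percentage of spot-positive cells more than 3 SD above its plate mean, without a fluorescence outlier flag or 80% toxicity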;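 also: spot-positive cell cutoff set from DMSO-treated cells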
# Furin inhibitor = inhibitors of human furin; P09958; purified furin, fluorogenic substrate cleavage; inhibition, % at 20 µM or 30 µM; 220,000 compounds, 0.061% hits; in the data active = inhibition above about 25%
# Numbers without * were called inactive; i = inactive; . = no result given; + = active, no number. Only some compounds are listed: those with a hit (about 1.9% of all), similar ones and a draw of the others.
SMILES,bCat nuc transl,MT stabilizer,Ins promoter up,HSV augment,Autophagy HCS,Furin inhibitor
Cc1cc2c(s1)NC(=O)CN=C2c1cccs1,0,3,-0.33,i,i,-10
CCCCc1nc2ccccc2c(=O)n1-c1ccccc1O,-1,5,-0.01,i,i,-2
CCC(=NCCN1CCCCC1)c1c(O)n(C)c(=O)n(C)c1=O,.,3,0.23,i,+,-24
CCN1CCC2(CC1)NC(=O)c1ccccc1O2,0,4,.,i,i,-36
CCOc1ccc(-n2c(O)c(N=Nc3c(C)n(C)n(-c4ccccc4)c3=O)c(=O)[nH]c2=O)cc1,-1,.,-0.14,i,.,25*
Cc1cc(=O)[nH]c(SCc2nc3ccccc3c(=O)n2-c2ccccc2C)n1,-6,4,0.24,i,+,-16
CCn1nc(/C=C/c2ccccc2)nc2c(=O)n(C)c(=O)nc1-2,-2,28*,-4.7,i,i,-19
O=C1CN=C(c2cccs2)c2c(sc3c2CCCC3)N1,1,54*,-0.13,i,i,-11
O=C(Nc1ccc(Cl)cc1)Nc1nccs1,44,46*,-0.48,i,i,-11
Nc1nonc1-n1nnc(C(=O)N/N=C/c2ccc(OCc3ccc(F)cc3)cc2)c1COc1ccccc1,1,.,-0.03,i,.,-21
